Laboratory results from ChEMBL document CHEMBL4043191, “Discovery of novel inhibitors of multidrug-resistant Acinetobacter baumannii” (2017).
Values after ≈ are worked out from the molar mass of the structure shown.

What was measured:
Acinetobacter baumannii [1] = test: Antimicrobial activity against Acinetobacter baumannii isolate AB3638 incubated for 16 to 20 hrs by broth microdilution method; type: functional
Procedure, shortened: (§1)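 CLSI broth microdilution in CAMHB, twofold dilutions at final 0.250–128 µg/mL, each in triplicate. Overnight colonies from 5% horse blood agar were suspended in PBS to OD600 0.1 and diluted to a starting inoculum of 5 x 10^5 CFU/mL. Incubated 37 °C for 16–20 h. MIC is the lowest concentration with no visible growth. Quality control used E. coli ATCC 25922 with ampicillin. Final DMSO <1%.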

Acinetobacter baumannii [2] = test: Antimicrobial activity against Acinetobacter baumannii isolate AB499 incubated for 16 to 20 hrs by broth microdilution method; type: functional; procedure, shortened: as §1
Acinetobacter baumannii [3] = test: Bactericidal activity against Acinetobacter baumannii isolate AB5075 assessed as reduction in bacterial colony count at 32 ug/ml incubated for 30 mins by time kill kinetics assay relative to initial bacterial inoculum relative to control; design: scale not given: the % may be the effect or the level left
Acinetobacter baumannii [4] = test: Antimicrobial activity against Acinetobacter baumannii isolate AB4052 incubated for 16 to 20 hrs by broth microdilution method; type: functional; procedure, shortened: as §1
Acinetobacter baumannii [5] = test: Antimicrobial activity against Acinetobacter baumannii isolate AB5075 incubated for 16 to 20 hrs by broth microdilution method; type: functional; procedure, shortened: as §1
Acinetobacter baumannii [6] = test: Antimicrobial activity against Acinetobacter baumannii isolate AB3560 incubated for 16 to 20 hrs by broth microdilution method; type: functional; procedure, shortened: as §1
Acinetobacter baumannii [7] = test: Antimicrobial activity against Acinetobacter baumannii isolate AB5674 incubated for 16 to 20 hrs by broth microdilution method; type: functional; procedure, shortened: as §1
Acinetobacter baumannii [8] = test: Antimicrobial activity against Acinetobacter baumannii isolate AB585 incubated for 16 to 20 hrs by broth microdilution method; type: functional; procedure, shortened: as §1
Acinetobacter baumannii [9] = test: Antimicrobial activity against Acinetobacter baumannii isolate AB0087 incubated for 16 to 20 hrs by broth microdilution method; type: functional; procedure, shortened: as §1
Acinetobacter baumannii [10] = test: Antimicrobial activity against Acinetobacter baumannii isolate AB4795 incubated for 16 to 20 hrs by broth microdilution method; type: functional; procedure, shortened: as §1
Acinetobacter baumannii [11] = test: Antimicrobial activity against Acinetobacter baumannii ATCC AB17978 incubated for 16 to 20 hrs by broth microdilution method; type: functional; procedure, shortened: as §1
Acinetobacter baumannii [12] = test: Antimicrobial activity against Acinetobacter baumannii isolate AB5711 incubated for 16 to 20 hrs by broth microdilution method; type: functional; procedure, shortened: as §1
Acinetobacter baumannii [13] = test: Antimicrobial activity against Acinetobacter baumannii ATCC AB19606 incubated for 16 to 20 hrs by broth microdilution method; type: functional; procedure, shortened: as §1
Acinetobacter baumannii [14] = test: Antimicrobial activity against Acinetobacter baumannii isolate AB4957 incubated for 16 to 20 hrs by broth microdilution method; type: functional; procedure, shortened: as §1
Acinetobacter baumannii [15] = test: Antimicrobial activity against Acinetobacter baumannii isolate AB5075 assessed as reduction in bacterial colony count at 32 ug/ml incubated for 30 mins by time kill kinetics assay relative to initial bacterial inoculum
Acinetobacter baumannii [16] = test: Antimicrobial activity against Acinetobacter baumannii isolate AB0967 incubated for 16 to 20 hrs by broth microdilution method; type: functional; procedure, shortened: as §1
Acinetobacter baumannii [17] = test: Antimicrobial activity against Acinetobacter baumannii isolate AB5075 assessed as reduction in bacterial colony count at 32 ug/ml incubated for 24 hrs by time kill kinetics assay relative to initial bacterial inoculum; type: functional
Procedure, shortened: (§2)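 Time-kill assay on AB5075. 1 mL CAMHB containing compound at 1, 2, 4 or 8× MIC was seeded with 5–7 x 10^5 CFU/mL and shaken at 37 °C for 24 h. Aliquots taken at 0, 6, 12 and 24 h were serially diluted, plated on LB agar and incubated 24 h at 37 °C before counting. Result given as log10 CFU/mL decrease versus initial inoculum. No-drug control; duplicate runs.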

Acinetobacter baumannii [18] = test: Antimicrobial activity against Acinetobacter baumannii isolate AB5075 assessed as reduction in bacterial colony count at 16 ug/ml incubated for 24 hrs by time kill kinetics assay relative to initial bacterial inoculum; type: functional; procedure, shortened: as §2
Acinetobacter baumannii [19] = test: Antimicrobial activity against Acinetobacter baumannii isolate AB5075 assessed as reduction in bacterial colony count at 64 ug/ml incubated for 24 hrs by time kill kinetics assay relative to initial bacterial inoculum; type: functional; procedure, shortened: as §2
Acinetobacter baumannii [20] = test: Antimicrobial activity against Acinetobacter baumannii isolate AB5075 assessed as reduction in bacterial colony count at 128 ug/ml incubated for 24 hrs by time kill kinetics assay relative to initial bacterial inoculum; type: functional; procedure, shortened: as §2

MIC (Acinetobacter baumannii [1]) | MIC (Acinetobacter baumannii [2]) | MIC (Acinetobacter baumannii [4]) | MIC (Acinetobacter baumannii [5]) | MIC (Acinetobacter baumannii [6]) | MIC (Acinetobacter baumannii [7]) | MIC (Acinetobacter baumannii [8]) | MIC (Acinetobacter baumannii [9]) | MIC (Acinetobacter baumannii [10]) | MIC (Acinetobacter baumannii [11]) | MIC (Acinetobacter baumannii [12]) | MIC (Acinetobacter baumannii [13]) | MIC (Acinetobacter baumannii [14]) | MIC (Acinetobacter baumannii [16]) | SMILES | Activity (Acinetobacter baumannii [3]) | Activity (Acinetobacter baumannii [15]) | Activity (Acinetobacter baumannii [17]) | Activity (Acinetobacter baumannii [18]) | Activity (Acinetobacter baumannii [19]) | Activity (Acinetobacter baumannii [20])
16 µg/mL (≈ 76.8 µM) | 1 µg/mL (≈ 4.8 µM) | 32 µg/mL (≈ 154 µM) | 16 µg/mL (≈ 76.8 µM) | 32 µg/mL (≈ 154 µM) | 16 µg/mL (≈ 76.8 µM) | 8 µg/mL (≈ 38.4 µM) | 2 µg/mL (≈ 9.6 µM) | 8 µg/mL (≈ 38.4 µM) | 16 µg/mL (≈ 76.8 µM) | 16 µg/mL (≈ 76.8 µM) | 16 µg/mL (≈ 76.8 µM) | 32 µg/mL (≈ 154 µM) | 16 µg/mL (≈ 76.8 µM) | CCOCCC(=O)NNc1ccccc1 |  |  | 1.02 log10CFU/ml | 0.73 log10CFU/ml | 1.42 log10CFU/ml | 2.1 log10CFU/ml
16 µg/mL (≈ 54.7 µM) | 1 µg/mL (≈ 3.42 µM) | 32 µg/mL (≈ 109 µM) | 16 µg/mL (≈ 54.7 µM) | 32 µg/mL (≈ 109 µM) | 16 µg/mL (≈ 54.7 µM) | 8 µg/mL (≈ 27.4 µM) | 4 µg/mL (≈ 13.7 µM) | 8 µg/mL (≈ 27.4 µM) | 16 µg/mL (≈ 54.7 µM) | 32 µg/mL (≈ 109 µM) | 16 µg/mL (≈ 54.7 µM) | 32 µg/mL (≈ 109 µM) | 16 µg/mL (≈ 54.7 µM) | CCO[C@@H]1CCC[C@H](CC(=O)NNc2ccccc2)[C@H]1O |  |  | 0.75 log10CFU/ml | 0.46 log10CFU/ml | 1.24 log10CFU/ml | 1.74 log10CFU/ml

SMILES | MIC (Acinetobacter baumannii [1]) | MIC (Acinetobacter baumannii [2]) | MIC (Acinetobacter baumannii [4]) | MIC (Acinetobacter baumannii [5]) | MIC (Acinetobacter baumannii [6]) | MIC (Acinetobacter baumannii [7]) | MIC (Acinetobacter baumannii [8]) | MIC (Acinetobacter baumannii [9]) | MIC (Acinetobacter baumannii [10]) | MIC (Acinetobacter baumannii [11]) | MIC (Acinetobacter baumannii [12]) | MIC (Acinetobacter baumannii [13]) | MIC (Acinetobacter baumannii [14]) | MIC (Acinetobacter baumannii [16]) | Activity (Acinetobacter baumannii [3]) | Activity (Acinetobacter baumannii [15]) | Activity (Acinetobacter baumannii [17]) | Activity (Acinetobacter baumannii [18]) | Activity (Acinetobacter baumannii [19]) | Activity (Acinetobacter baumannii [20])
Oc1ccc(Cl)cc1Cc1cc(Cl)ccc1O [DICHLOROPHEN] | 16 µg/mL (≈ 59.5 µM) | 8 µg/mL (≈ 29.7 µM) | 16 µg/mL (≈ 59.5 µM) | 32 µg/mL (≈ 119 µM) | 16 µg/mL (≈ 59.5 µM) | 16 µg/mL (≈ 59.5 µM) | 8 µg/mL (≈ 29.7 µM) | 8 µg/mL (≈ 29.7 µM) | 16 µg/mL (≈ 59.5 µM) | 16 µg/mL (≈ 59.5 µM) | 16 µg/mL (≈ 59.5 µM) | 16 µg/mL (≈ 59.5 µM) | 16 µg/mL (≈ 59.5 µM) | 16 µg/mL (≈ 59.5 µM) | 99.9% | >=3 log10CFU/ml |  |  |  | 
